From ChEMBL document CHEMBL1649255, “Impact of novel human immunodeficiency virus type 1 reverse transcriptase mutations P119S and T165A on 4'-ethynylthymidine analog resistance profile” (Antimicrob Agents Chemother, 2009)
pEC50, pKi: −log10 of the molar value.

Experiments:
[1] = test system: Cc1cn([C@H]2C[C@H](O)[C@@H](COP(=O)(O)OP(=O)(O)OP(=O)(O)O)O2)c(=O)[nH]c1=O; assay: Ratio of Kcat to Km for HIV1 Reverse transcriptase P119S/M184V mutant; details: Human immunodeficiency virus 1
[2] = test system: Cc1cn([C@H]2C[C@H](O)[C@@H](COP(=O)(O)OP(=O)(O)OP(=O)(O)O)O2)c(=O)[nH]c1=O; assay: Activity of HIV1 Reverse transcriptase P119S/M184V mutant; details: Human immunodeficiency virus 1
[3] = test system: Human immunodeficiency virus 1; assay: Antiviral activity against HIV1 pNL4-3 harboring Reverse transcriptase P119S/T165A mutant gene infected in TZM-bl cells after 72 hrs by luciferase assay; assay type: functional, organism-based; details: Human immunodeficiency virus 1, pNL4-3, TZM-bl
Method in brief: (§1)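 TZM-bl cells (LTR-driven luciferase reporter) at 5 × 10^4 per well in RPMI 1640 with 10% dialyzed FBS. They were preincubated 16 h at 37°C with a range of 4′-Ed4T, d4T, 3TC or AZT, then infected with NL4-3-derived clones at MOI 0.01. After 72 h, lysates were read for luciferase, with uninfected background subtracted. EC50 is from % of no-drug signal, reported as mean ± SD of three experiments.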

[4] = test system: Human immunodeficiency virus 1; assay: Antiviral activity against HIV1 pNL4-3 harboring Reverse transcriptase P119S/T165A/M184V mutant gene infected in TZM-bl cells after 72 hrs by luciferase assay; assay type: functional, organism-based; details: Human immunodeficiency virus 1, pNL4-3, TZM-bl; method in brief: as §1
[5] = test system: Human immunodeficiency virus 1; assay: Antiviral activity against HIV1 pNL4-3 harboring Reverse transcriptase M184V mutant gene infected in TZM-bl cells after 72 hrs by luciferase assay; assay type: functional, organism-based; details: Human immunodeficiency virus 1, pNL4-3, TZM-bl; method in brief: as §1
[6] = test system: Human immunodeficiency virus 1; assay: Antiviral activity against HIV1 pNL4-3 harboring Reverse transcriptase T165A/M184V mutant gene infected in TZM-bl cells after 72 hrs by luciferase assay; assay type: functional, organism-based; details: Human immunodeficiency virus 1, pNL4-3, TZM-bl; method in brief: as §1
[7] = test system: Human immunodeficiency virus 1; assay: Antiviral activity against HIV1 pNL4-3 harboring Reverse transcriptase P119S/M184V mutant gene infected in TZM-bl cells after 72 hrs by luciferase assay; assay type: functional, organism-based; details: Human immunodeficiency virus 1, pNL4-3, TZM-bl; method in brief: as §1
[8] = test system: Human immunodeficiency virus 1; assay: Antiviral activity against wild-type HIV1 pNL4-3 infected in TZM-bl cells by luciferase assay; assay type: functional, organism-based; details: Human immunodeficiency virus 1, pNL4-3, TZM-bl; method in brief: as §1
[9] = test system: Human immunodeficiency virus 1; assay: Antiviral activity against HIV1 pNL4-3 harboring Reverse transcriptase P119S mutant gene infected in TZM-bl cells after 72 hrs by luciferase assay; assay type: functional, organism-based; details: Human immunodeficiency virus 1, pNL4-3, TZM-bl; method in brief: as §1
[10] = test system: Human immunodeficiency virus 1; assay: Antiviral activity against HIV1 pNL4-3 harboring Reverse transcriptase T165A mutant gene infected in TZM-bl cells after 72 hrs by luciferase assay; assay type: functional, organism-based; details: Human immunodeficiency virus 1, pNL4-3, TZM-bl; method in brief: as §1
[11] = test system: Human immunodeficiency virus 1; assay: Antiviral activity against HIV1 pNL4-3 harboring chimeric pTKD infected in TZM-bl cells after 72 hrs by luciferase assay; assay type: functional, organism-based; details: Human immunodeficiency virus 1, pNL4-3, TZM-bl; method in brief: as §1
[12] = test system: Human immunodeficiency virus type 1 reverse transcriptase (Human immunodeficiency virus 1), Q72547 [T165A]; assay: Ratio of Ki to Km for HIV1 Reverse transcriptase T165A mutant
Method in brief: (§2)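 Steady-state inhibition of dTTP incorporation used 2.5 nM wild-type or mutant RT and 250 nM DNA/RNA 23-mer/36-mer primer/template. Apparent dTTP Km was measured across varied 4′-Ed4TTP or d4TTP to give Ki. Ki/Km(dTTP) served as the inhibition index.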

[13] = target: Human immunodeficiency virus type 1 reverse transcriptase (Human immunodeficiency virus 1, UniProt Q72547, M184V/P119S/T165A); assay: Inhibition of HIV1 Reverse transcriptase P119S/T165A/M184V mutant; method in brief: as §2
[14] = target: Human immunodeficiency virus type 1 reverse transcriptase (Human immunodeficiency virus 1, UniProt Q72547, M184V); assay: Inhibition of HIV1 Reverse transcriptase M184V mutant; method in brief: as §2
[15] = target: Human immunodeficiency virus type 1 reverse transcriptase (Human immunodeficiency virus 1) (UniProt Q72547); assay: Ratio of Ki to Km for wild-type HIV1 Reverse transcriptase; method in brief: as §2
[16] = target: Human immunodeficiency virus type 1 reverse transcriptase (Human immunodeficiency virus 1, UniProt Q72547); assay: Inhibition of wild-type HIV1 Reverse transcriptase
Method in brief: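 Same steady-state dTTP incorporation reaction: 250 nM DNA 23-mer/RNA 36-mer primer/template, 2.5 nM RT, Tris-HCl pH 8.0/NaCl/MgCl2/DTT/BSA buffer, 37°C. The analog triphosphate inhibitor was added at various concentrations. Apparent dTTP Km was measured at each inhibitor level to derive Ki, and Ki/Km(dTTP) was used as an inhibition-efficiency index.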

[17] = test system: Human immunodeficiency virus type 1 reverse transcriptase (Human immunodeficiency virus 1), Q72547 [P119S,M184V]; assay: Ratio of Ki to Km for HIV1 Reverse transcriptase P119S/M184V mutant; method in brief: as §2
[18] = target: Human immunodeficiency virus type 1 reverse transcriptase (Human immunodeficiency virus 1, UniProt Q72547, M184V/T165A); assay: Inhibition of HIV1 Reverse transcriptase T165A/M184V mutant; method in brief: as §2
[19] = target: Human immunodeficiency virus type 1 reverse transcriptase (Human immunodeficiency virus 1, UniProt Q72547, P119S/T165A); assay: Inhibition of HIV1 Reverse transcriptase P119S/T165A mutant; method in brief: as §2
[20] = test system: Human immunodeficiency virus type 1 reverse transcriptase (Human immunodeficiency virus 1), Q72547 [P119S,T165A]; assay: Ratio of Ki to Km for HIV1 Reverse transcriptase P119S/T165A mutant; method in brief: as §2
[21] = test system: Human immunodeficiency virus type 1 reverse transcriptase (Human immunodeficiency virus 1), Q72547 [T165A,M184V]; assay: Ratio of Ki to Km for HIV1 Reverse transcriptase T165A/M184V mutant; method in brief: as §2
[22] = target: Human immunodeficiency virus type 1 reverse transcriptase (Human immunodeficiency virus 1, UniProt Q72547, T165A); assay: Inhibition of HIV1 Reverse transcriptase T165A mutant; method in brief: as §2
[23] = test system: Human immunodeficiency virus type 1 reverse transcriptase (Human immunodeficiency virus 1), Q72547 [P119S]; assay: Ratio of Ki to Km for HIV1 Reverse transcriptase P119S mutant; method in brief: as §2
[24] = target: Human immunodeficiency virus type 1 reverse transcriptase (Human immunodeficiency virus 1, UniProt Q72547, M184V/P119S); assay: Inhibition of HIV1 Reverse transcriptase P119S/M184V mutant; method in brief: as §2
[25] = test system: Human immunodeficiency virus type 1 reverse transcriptase (Human immunodeficiency virus 1), Q72547 [M184V]; assay: Ratio of Ki to Km for HIV1 Reverse transcriptase M184V mutant; method in brief: as §2
[26] = test system: Human immunodeficiency virus type 1 reverse transcriptase (Human immunodeficiency virus 1), Q72547 [P119S,T165A,M184V]; assay: Ratio of Ki to Km for HIV1 Reverse transcriptase P119S/T165A/M184V mutant; method in brief: as §2
[27] = target: Human immunodeficiency virus type 1 reverse transcriptase (Human immunodeficiency virus 1, UniProt Q72547, P119S); assay: Inhibition of HIV1 Reverse transcriptase P119S mutant; method in brief: as §2
[28] = test system: Cc1cn([C@H]2C[C@H](O)[C@@H](COP(=O)(O)OP(=O)(O)OP(=O)(O)O)O2)c(=O)[nH]c1=O; assay: Ratio of Kcat to Km for HIV1 Reverse transcriptase T165A/M184V mutant; details: Human immunodeficiency virus 1
[29] = test system: Cc1cn([C@H]2C[C@H](O)[C@@H](COP(=O)(O)OP(=O)(O)OP(=O)(O)O)O2)c(=O)[nH]c1=O; assay: Activity of HIV1 Reverse transcriptase T165A/M184V mutant; details: Human immunodeficiency virus 1
[30] = test system: Cc1cn([C@H]2C[C@H](O)[C@@H](COP(=O)(O)OP(=O)(O)OP(=O)(O)O)O2)c(=O)[nH]c1=O; assay: Activity of HIV1 Reverse transcriptase P119S/T165A/M184V mutant; details: Human immunodeficiency virus 1
[31] = test system: Cc1cn([C@H]2C[C@H](O)[C@@H](COP(=O)(O)OP(=O)(O)OP(=O)(O)O)O2)c(=O)[nH]c1=O; assay: Ratio of Kcat to Km for HIV1 Reverse transcriptase P119S/T165A/M184V mutant; details: Human immunodeficiency virus 1

In the case of “Human immunodeficiency virus type 1 reverse transcriptase (Human immunodeficiency virus 1) (from UniProt Q72547) P119S,M184V”, the kcat/Km (10'-2/microM/s) [1] was 2.2, the Km [2] was 0.18 µM and the kcat [2] was 4 ×10⁻⁵ /s.

In the case of `Cc1cn([C@H]2C[C@H](N=[N+]=[N-])[C@@H](CO)O2)c(=O)[nH]c1=O` [ZIDOVUDINE], the pEC50 [3] was 7.59, the pEC50 [4] was 7.28 and the pEC50 [5] was 7.96. For the same compound, the pEC50 [6] was 7.62, the pEC50 [7] was 7.96 and the pEC50 [8] was 7.64. It also gave a pEC50 [9] of 7.77, a pEC50 [10] of 7.66 and a pEC50 [11] of 8.10.

`Cc1cn([C@H]2C=C[C@@H](COP(=O)(O)OP(=O)(O)OP(=O)(O)O)O2)c(=O)[nH]c1=O` [STAVUDINE TRIPHOSPHATE] gave a Ki/Km [12] of 2.1, a pKi [13] of 5.98 and a pKi [14] of 6.10. It also gave a Ki/Km [15] of 5.3, a pKi [16] of 6.20 and a Ki/Km [17] of 2.7. For the same compound, the pKi [18] was 6.52, the pKi [19] was 6.43 and the Ki/Km [20] was 5.3. For the same compound, the Ki/Km [21] was 2.7, the pKi [22] was 6.68 and the Ki/Km [23] was 2.1. It also gave a pKi [24] of 6.32, a Ki/Km [25] of 6.6 and a Ki/Km [26] of 7. For the same compound, the pKi [27] was 6.19.

Work on “Human immunodeficiency virus type 1 reverse transcriptase (Human immunodeficiency virus 1) (from UniProt Q72547) T165A,M184V” yielded a kcat/Km (10'-2/microM/s) [28] of 1.3 and a kcat [29] of 1.4 ×10⁻⁵ /s.

Work on `Nc1ccn([C@@H]2CS[C@H](CO)O2)c(=O)n1` [LAMIVUDINE] yielded a pEC50 [3] of 5.68, a pEC50 [4] of less than 4.22 and a pEC50 [5] of less than 4.22. The pEC50 [6] was less than 4.22, the pEC50 [7] was less than 4.22 and the pEC50 [8] was 6.19. For the same compound, the pEC50 [9] was 6.33, the pEC50 [10] was 5.97 and the pEC50 [11] was less than 4.22.

Compound “Human immunodeficiency virus type 1 reverse transcriptase (Human immunodeficiency virus 1) (from UniProt Q72547) P119S,T165A,M184V” has a Km [30] of 0.15 µM, a kcat [30] of 9 ×10⁻⁵ /s and a kcat/Km (10'-3/microM/s) [31] of 6.
